Data published in ChEMBL document CHEMBL1138259, “Novel fluorinated derivatives of the broad-spectrum MMP inhibitors N-hydroxy-2(R)-[[(4-methoxyphenyl)sulfonyl](benzyl)- and (3-picolyl)-amino]-3-methyl-butanamide as potential tools for the molecular imaging of activated MMPs with PET” (J Med Chem, 2007).

Assays:
[1] = target: Matrix metalloproteinase-9 (Homo sapiens, UniProt P14780); assay: Inhibition of MMP9
[2] = target: 72 kDa type IV collagenase (Homo sapiens, UniProt P08253); assay: Inhibition of MMP2
72 kDa type IV collagenase, sequence (P08253 whole entry): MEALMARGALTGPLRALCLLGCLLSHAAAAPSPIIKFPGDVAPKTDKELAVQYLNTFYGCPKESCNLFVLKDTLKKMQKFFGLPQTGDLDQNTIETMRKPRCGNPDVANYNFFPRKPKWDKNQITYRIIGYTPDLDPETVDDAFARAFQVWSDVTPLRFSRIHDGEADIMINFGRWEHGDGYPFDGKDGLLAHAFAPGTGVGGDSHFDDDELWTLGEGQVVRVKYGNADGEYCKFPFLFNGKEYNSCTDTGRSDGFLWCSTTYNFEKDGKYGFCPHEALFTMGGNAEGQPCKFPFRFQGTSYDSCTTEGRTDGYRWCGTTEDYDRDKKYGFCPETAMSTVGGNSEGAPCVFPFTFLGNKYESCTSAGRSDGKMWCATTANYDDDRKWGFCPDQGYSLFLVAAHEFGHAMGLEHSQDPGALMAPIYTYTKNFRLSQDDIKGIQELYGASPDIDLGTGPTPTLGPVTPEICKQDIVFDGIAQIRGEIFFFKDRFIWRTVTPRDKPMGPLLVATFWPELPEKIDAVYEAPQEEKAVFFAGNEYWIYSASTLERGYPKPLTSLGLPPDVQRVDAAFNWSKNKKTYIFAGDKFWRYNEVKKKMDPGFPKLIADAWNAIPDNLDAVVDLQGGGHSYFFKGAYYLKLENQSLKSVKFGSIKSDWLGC

Neutrophil collagenase = Neutrophil collagenase (Homo sapiens, UniProt P22894); assay: Inhibition of MMP8
Neutrophil collagenase, sequence (P22894 whole entry): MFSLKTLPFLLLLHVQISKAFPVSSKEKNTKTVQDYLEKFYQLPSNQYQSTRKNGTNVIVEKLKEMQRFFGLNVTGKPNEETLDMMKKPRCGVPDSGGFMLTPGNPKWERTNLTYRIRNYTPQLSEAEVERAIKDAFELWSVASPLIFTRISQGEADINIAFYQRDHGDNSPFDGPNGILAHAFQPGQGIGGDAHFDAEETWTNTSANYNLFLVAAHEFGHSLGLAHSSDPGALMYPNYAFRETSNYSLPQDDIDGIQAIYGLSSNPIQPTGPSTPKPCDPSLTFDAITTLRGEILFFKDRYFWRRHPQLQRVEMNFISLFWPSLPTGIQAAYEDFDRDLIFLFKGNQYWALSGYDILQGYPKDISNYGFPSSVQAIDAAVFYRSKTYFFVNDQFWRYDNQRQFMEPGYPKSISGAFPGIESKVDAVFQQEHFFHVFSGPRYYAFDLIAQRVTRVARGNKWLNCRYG

Collagenase 3 = Collagenase 3 (Homo sapiens, UniProt P45452)
[3] = Lipophilicity, log D of the compound; format: physicochemical; details: octanol/water
How it was run: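 Shake-flask partition of ¹⁸F-radioligand between 1-octanol and 0.02 M phosphate buffer, pH 7.4. Both layers gamma-counted with decay back-correction. log D taken as log of cpm/mL octanol over cpm/mL buffer. Four repeats, reported as mean ± SD.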

[4] = Stability in C57BL/6 mouse plasma at 13 to 38 MBq.kg^-1 after 20 mins; format: ADME, organism-based; details: read-out: Stability
How it was run: (§1)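 Adult C57BL/6 mice (male and female, 25-30 g) received an ¹⁸F-radiotracer bolus in the tail vein and were killed with i.v. pentobarbitone at 2.5 or 20 min. Blood was drawn by cardiac puncture and plasma separated. Plasma from 2-3 mice (2.5 min) or 4 mice (20 min) was pooled and deproteinized with ice-cold acetonitrile. Supernatant was spiked with unlabeled reference and run on radio-HPLC to give the fraction of intact tracer versus metabolites.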

[5] = Stability in C57BL/6 mouse plasma at 13 to 38 MBq.kg^-1 after 2.5 mins; format: ADME, organism-based; details: read-out: Stability; how it was run: as §1

Matrix metalloproteinase-9, sequence (P14780 whole entry): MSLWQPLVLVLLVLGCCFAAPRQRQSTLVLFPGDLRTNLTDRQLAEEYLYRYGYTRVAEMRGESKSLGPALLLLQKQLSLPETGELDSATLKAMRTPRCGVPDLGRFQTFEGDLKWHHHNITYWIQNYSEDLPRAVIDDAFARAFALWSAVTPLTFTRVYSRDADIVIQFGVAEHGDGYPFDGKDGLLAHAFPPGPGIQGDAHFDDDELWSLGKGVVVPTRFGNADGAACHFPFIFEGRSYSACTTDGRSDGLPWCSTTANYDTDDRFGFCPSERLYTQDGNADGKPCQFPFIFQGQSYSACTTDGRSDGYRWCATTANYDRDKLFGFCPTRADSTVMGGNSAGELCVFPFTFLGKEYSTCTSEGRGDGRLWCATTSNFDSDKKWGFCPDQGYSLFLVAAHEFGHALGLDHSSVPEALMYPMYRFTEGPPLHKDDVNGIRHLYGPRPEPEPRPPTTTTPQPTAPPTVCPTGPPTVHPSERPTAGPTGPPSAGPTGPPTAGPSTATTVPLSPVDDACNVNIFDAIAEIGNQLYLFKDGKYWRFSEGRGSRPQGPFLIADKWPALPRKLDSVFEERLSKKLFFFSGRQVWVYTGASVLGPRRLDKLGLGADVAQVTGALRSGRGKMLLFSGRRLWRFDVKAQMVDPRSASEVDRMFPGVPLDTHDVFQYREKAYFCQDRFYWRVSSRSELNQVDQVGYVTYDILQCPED

| IC50 [1] | IC50 [2] | IC50 (Neutrophil collagenase) | IC50 (Collagenase 3) | logD [3] | remaining at 20 min [4] | remaining at 2.5 min [5] | Compound |
| --- | --- | --- | --- | --- | --- | --- | --- |
| 1300 nM | 5590 nM | 2460 nM | > 100000 nM |  |  |  | CC(C)[C@H](C(=O)O)N(Cc1ccccc1)S(=O)(=O)c1ccc(OCCF)cc1 |
| 103 nM | 30 nM | 75 nM | 59 nM |  |  |  | COc1ccc(S(=O)(=O)N(Cc2cccnc2Br)[C@@H](C(=O)NO)C(C)C)cc1 |
| 23 nM | 2 nM | 20 nM | 24 nM |  |  |  | COc1ccc(S(=O)(=O)N(Cc2ccc(Br)nc2)[C@@H](C(=O)NO)C(C)C)cc1 |
| > 100000 nM | > 100000 nM | 71000 nM | > 100000 nM |  |  |  | CC(C)[C@H](C(=O)O)N(Cc1cccnc1)S(=O)(=O)c1ccc(F)cc1 |
| 15000 nM | 41000 nM | 14000 nM | 14000 nM |  |  |  | CC(C)[C@H](C(=O)O)N(Cc1ccccc1)S(=O)(=O)c1ccc(N(C)C)cc1 |
| 69 nM | 22 nM | 3 nM | 10 nM |  |  |  | CC(C)[C@H](C(=O)NO)N(Cc1ccccc1)S(=O)(=O)c1ccc(OCCI)cc1 |
| 51 nM | 19 nM | 18 nM | 50 nM |  |  |  | COc1ccc(S(=O)(=O)N(Cc2cccnc2F)[C@@H](C(=O)NO)C(C)C)cc1 |
| 1350 nM | 207 nM |  |  |  |  |  | CC(C)[C@H](C(=O)O)N(Cc1ccccc1)S(=O)(=O)c1ccc(OCCI)cc1 |
| 50 nM | 4 nM | 2 nM | 11 nM |  |  |  | CC(C)[C@H](C(=O)NO)N(Cc1ccccc1)S(=O)(=O)c1ccc(OCCF)cc1 |
| 1330 nM | 992 nM | 1200 nM | 1340 nM |  |  |  | CC(C)[C@H](C(=O)NO)N(Cc1cccnc1)S(=O)(=O)c1ccc(N(C)C)cc1 |
|  |  |  |  | 1.34 | 53% |  | CC(C)[C@H](C(=O)NO)N(Cc1cccnc1)S(=O)(=O)c1ccc(OCC[18F])cc1 |
| 35000 nM | 9110 nM | 7480 nM | 34000 nM |  |  |  | COc1ccc(S(=O)(=O)N(Cc2cccnc2Br)[C@@H](C(=O)O)C(C)C)cc1 |
|  |  |  |  | 2.02 | 37% | 86% | CC(C)[C@H](C(=O)NO)N(Cc1ccccc1)S(=O)(=O)c1ccc(OCC[18F])cc1 |
| 821 nM | 4350 nM | 754 nM | 9140 nM |  |  |  | CC(C)[C@H](C(=O)O)N(Cc1ccccc1)S(=O)(=O)c1ccc(F)cc1 |
| 0.5 nM | 8 nM | 0.9 nM | 0.9 nM |  |  |  | COc1ccc(S(=O)(=O)N(Cc2ccc(F)nc2)[C@@H](C(=O)NO)C(C)C)cc1 |
| 6930 nM | 6120 nM | 6760 nM | 3260 nM |  |  |  | COc1ccc(S(=O)(=O)N(Cc2ccc(Br)nc2)[C@@H](C(=O)O)C(C)C)cc1 |
| 414 nM | 120 nM | 228 nM | 527 nM |  |  |  | CC(C)[C@H](C(=O)NO)N(Cc1cccnc1)S(=O)(=O)c1ccc(F)cc1 |
| 9820 nM | 35000 nM | 22000 nM | 30000 nM |  |  |  | COc1ccc(S(=O)(=O)N(Cc2ccc(F)nc2)[C@@H](C(=O)O)C(C)C)cc1 |
| 5150 nM | 756 nM | 14 nM | 10 nM |  |  |  | CC(C)[C@H](C(=O)NO)N(Cc1cccnc1)S(=O)(=O)c1ccc([N+](=O)[O-])cc1 |
| 281 nM | 239 nM | 12 nM | 384 nM |  |  |  | CC(C)[C@H](C(=O)NO)N(Cc1ccccc1)S(=O)(=O)c1ccc(F)cc1 |
| 10000 nM | 20000 nM | 78000 nM | 41000 nM |  |  |  | COc1ccc(S(=O)(=O)N(Cc2cccnc2F)[C@@H](C(=O)O)C(C)C)cc1 |
| 614 nM | 335 nM | 105 nM | 10 nM |  |  |  | CC(C)[C@H](C(=O)NO)N(Cc1ccccc1)S(=O)(=O)c1ccc(N(C)C)cc1 |

| Compound | IC50 [1] | IC50 [2] | IC50 (Neutrophil collagenase) | IC50 (Collagenase 3) | logD [3] | remaining at 20 min [4] | remaining at 2.5 min [5] |
| --- | --- | --- | --- | --- | --- | --- | --- |
| CC(C)[C@H](C(=O)NO)N(Cc1cccnc1)S(=O)(=O)c1ccc(OCCF)cc1 | 7 nM | 3 nM | 2 nM | 0.8 nM |  |  |  |
